In ChEMBL document CHEMBL1132219, “Synthesis of novel phenserine-based-selective inhibitors of butyrylcholinesterase for Alzheimer's disease” (J Med Chem, 1999):

Columns and labels:
Acetylcholinesterase = Acetylcholinesterase (Homo sapiens, UniProt P22303); assay: Ability to inhibit acetylcholinesterase (AChE), freshly prepared from human erythrocytes
Outline: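 AChE from freshly collected blood: erythrocytes washed five times in isotonic saline, lysed in 9 volumes of 0.1 M Na3PO4 pH 7.4 with 0.5% Triton-X, diluted to final 1:200. Compounds preincubated with enzyme 30 min at room temperature, then with substrate and DTNB 25 min at 37 °C, pH 8.0. Final range 0.3 nM–[…] in half-log steps. IC50 from logit-activity versus log concentration. Four runs.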

[1] = biological target: T1, Cholinesterases; ACHE & BCHE (Homo sapiens) (UniProt P06276+P22303); assay: BChE selectivity = IC50(AChE) / IC50(BChE).; assay type: protein assay
T1 sequence (P06276 whole entry, looked up): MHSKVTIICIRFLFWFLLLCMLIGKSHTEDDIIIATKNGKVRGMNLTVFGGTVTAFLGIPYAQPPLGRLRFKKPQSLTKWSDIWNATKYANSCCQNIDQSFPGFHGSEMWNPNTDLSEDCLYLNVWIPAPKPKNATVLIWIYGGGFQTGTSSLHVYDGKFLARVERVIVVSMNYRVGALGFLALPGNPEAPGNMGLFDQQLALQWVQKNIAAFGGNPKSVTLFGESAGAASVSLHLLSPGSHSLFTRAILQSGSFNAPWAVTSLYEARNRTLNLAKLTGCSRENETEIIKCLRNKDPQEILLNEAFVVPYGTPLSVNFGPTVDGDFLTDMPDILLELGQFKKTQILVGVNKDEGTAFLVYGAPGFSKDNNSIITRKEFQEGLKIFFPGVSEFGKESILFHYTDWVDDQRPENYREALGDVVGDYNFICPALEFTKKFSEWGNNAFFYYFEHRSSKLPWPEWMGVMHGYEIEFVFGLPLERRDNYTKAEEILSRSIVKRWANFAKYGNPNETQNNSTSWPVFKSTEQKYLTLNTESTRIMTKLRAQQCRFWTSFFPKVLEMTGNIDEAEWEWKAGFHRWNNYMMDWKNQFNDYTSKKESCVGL
T1 sequence (P22303 whole entry, looked up): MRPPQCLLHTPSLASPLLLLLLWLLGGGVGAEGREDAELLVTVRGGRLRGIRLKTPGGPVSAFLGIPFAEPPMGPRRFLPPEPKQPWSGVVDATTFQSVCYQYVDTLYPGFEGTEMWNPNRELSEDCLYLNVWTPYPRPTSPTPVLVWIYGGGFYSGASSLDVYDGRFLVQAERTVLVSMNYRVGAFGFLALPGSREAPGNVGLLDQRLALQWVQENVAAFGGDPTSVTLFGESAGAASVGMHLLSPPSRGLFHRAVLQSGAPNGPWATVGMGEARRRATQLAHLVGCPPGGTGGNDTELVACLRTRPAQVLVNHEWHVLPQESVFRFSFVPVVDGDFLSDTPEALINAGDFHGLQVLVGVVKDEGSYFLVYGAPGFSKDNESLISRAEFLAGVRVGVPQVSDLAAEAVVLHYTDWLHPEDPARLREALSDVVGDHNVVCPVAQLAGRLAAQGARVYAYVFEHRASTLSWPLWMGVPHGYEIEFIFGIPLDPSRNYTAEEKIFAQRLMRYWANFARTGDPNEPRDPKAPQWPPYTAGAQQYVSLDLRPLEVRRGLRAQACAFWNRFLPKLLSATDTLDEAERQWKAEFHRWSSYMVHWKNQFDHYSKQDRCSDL

Cholinesterase = Cholinesterase (Homo sapiens, UniProt P06276); assay: Ability to inhibit butyrylcholinesterase (BChE), freshly prepared from human plasma; assay type: cell-free
Cholinesterase, sequence (P06276 whole entry): as the sequence (P06276 whole entry, looked up) above

[2] = biological target: T1, Cholinesterases; ACHE & BCHE (Homo sapiens); assay: AChE selectivity = IC50(BChE) / IC50(AChE).; assay type: protein assay

Acetylcholinesterase, sequence (P22303 whole entry): as the sequence (P22303 whole entry, looked up) above

SMILES | IC50 (Acetylcholinesterase) [nM] | Selectivity [1] | IC50 (Cholinesterase) [nM] | Selectivity [2]
Cc1ccccc1NC(=O)Oc1ccc2c(c1)[C@]1(C)CCN(C)C1N2C (some centres not stated) | 10.3 |  |  | 
CC(C)c1ccc(NC(=O)Oc2ccc3c(c2)[C@]2(C)CCN(C)C2N3)cc1 (some centres not stated) | 2020 | 26 | 78 | 
CC(C)c1ccc(NC(=O)Oc2ccc3c(c2)[C@]2(C)CCNC2N3C)cc1 (some centres not stated) | 324 | 39 | 8.3 | 
CC(C)c1ccc(NC(=O)Oc2ccc3c(c2)[C@]2(C)CCN(CCc4ccccc4)C2N3C)cc1 (some centres not stated) | > 30000 |  | 6 | 
Cc1ccccc1NC(=O)Oc1ccc2c(c1)[C@]1(C)CCNC1N2C (some centres not stated) | 17 |  | 2170 | 127
CC(C)c1ccc(NC(=O)Oc2ccc3c(c2)[C@]2(C)CCN(C)C2N3Cc2ccccc2)cc1 (some centres not stated) | 13000 | 152 | 85 | 
Cc1ccccc1NC(=O)Oc1ccc2c(c1)[C@]1(C)CCN(Cc3ccccc3)C1N2Cc1ccccc1 (some centres not stated) | 1760 | 3 | 641 | 
Cc1ccccc1NC(=O)Oc1ccc2c(c1)[C@]1(C)CCN(C)C1N2 (some centres not stated) | 40 |  | 1430 | 36
Cc1ccccc1NC(=O)Oc1ccc2c(c1)[C@]1(C)CCNC1N2 (some centres not stated) | 285 |  | 396 | 1
CC(C)c1ccc(NC(=O)Oc2ccc3c(c2)[C@]2(C)CCN(Cc4ccccc4)C2N3Cc2ccccc2)cc1 (some centres not stated) | > 30000 | > 227 | 132 | 
CN1CC[C@@]2(C)c3cc(OC(=O)Nc4ccccc4)ccc3N(C)C12 (some centres not stated) |  |  |  | 65
Cc1ccccc1NC(=O)Oc1ccc2c(c1)[C@]1(C)CCN(CCc3ccccc3)C1N2C (some centres not stated) | 550 |  | 1790 | 3
CC(C)c1ccc(NC(=O)Oc2ccc3c(c2)[C@]2(C)CCNC2N3)cc1 (some centres not stated) | 110 | 110 | 1 | 
Cc1ccccc1NC(=O)Oc1ccc2c(c1)[C@]1(C)CCN(C)C1N2Cc1ccccc1 (some centres not stated) | 100 |  | 600 | 6
